High-throughput results (PubChem)
Sampled rows, rich in hits. Any-hit rate of the full collection: about 4%.
UPR CHOP act: activators of apoptotic arm of unfolded protein response (CHOP); CHO-CHOP luciferase reporter, UPR activation, luminescence; percent of tunicamycin response over DMSO baseline; activation, % at 10 µM; actives 0.34% (n = 330,000); AID 449763;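 active = at 10 µM dose, activation of 40% or more, normalized to positive control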;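 also: 100% = tunicamycin at 10 µg/mL and 0% = DMSO alone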
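System: CHO CHOP reporter cells. Amount: 500 cells per well. Buffer or medium: F12 medium, 10% FBS. Compound dosing: one dose, 10 µM in 0.5% DMSO. Incubation: 6 h compound exposure at 37 °C after overnight seeding. Technique: Steady-Glo luciferase luminescence. Benchmarks: tunicamycin and DMSO controls.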
Mdm2 MdmX PPI: disrupts the human Mdm2-MdmX interaction | O15151+Q00987 | SaOS-2 split-luciferase Mdm2/MdmX complementation, luminescence | inhibition, % at 8 µM | actives 3% (n = 330,000);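 active = inhibition of at least 50% at 8 µM in the primary screen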
XBP1 UPR activ: activators of adaptive arm of unfolded protein response (XBP1); actives 0.33% (n = 330,000); activation, % at 20 µM; AID 463104; CHO-XBP1 luciferase reporter, IRE1-XBP1 UPR activation, luminescence; percent of tunicamycin response, DMSO as zero;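 active = versus positive control, 20 µM dose yields 30% or more activation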;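 also: 100% = tunicamycin at 10 µg/mL and 0% = DMSO only wells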
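Material: CHO cell line with stable XBP1 luciferase reporter; buffer or medium: F12 medium containing 10% fetal bovine serum; compound: single point, 20 µM final compound, 1% DMSO; incubation: 6 h treatment, 37 °C; measured by: glow luminescence from Steady-Glo reagent; evaluation: activation, % of tunicamycin; control set: tunicamycin high, DMSO low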
Exocytosis inh: blocks lytic granule exocytosis; TALL-104 LAMP-1 surface exposure, flow cytometry; cells stimulated with thapsigargin and PMA; inhibition, % at 10 µM; actives 0.66% (n = 360,000);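 active = inhibition above about 55%, limit read from the data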
ABHD5 PLIN5 PPI: inhibitors of human ABHD5-perilipin-5 interaction. Split G. princeps luciferase complementation, luminescence, 4 h. inhibition, % at 4 µM. actives 0.78% (n = 360,000);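 active = inhibition above the mean inhibition across every tested compound plus 3 SD, cut at about 22% in these data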;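 also: 0% = DMSO only wells and the 100% control is not disclosed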
UPR XBP1 confirm: adaptive UPR (XBP1) activation, confirmed | shares compounds with XBP1 UPR activ | CHO-XBP1 IRE1-XBP1 luciferase reporter, luminescence | activation, % at 20 µM | actives 63% (n = 1,000) | AID 485299;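 active = reporter signal at least 30% of the positive control's activation in two or more of four replicate wells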;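 also: plate controls were DMSO negative control for no effect and tunicamycin 10 µg/mL positive control for full effect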
Numbers without * were called inactive; . = no result shown.

SMILES	UPR CHOP act	Mdm2 MdmX PPI	XBP1 UPR activ	Exocytosis inh	ABHD5 PLIN5 PPI	UPR XBP1 confirm
C/C(=C\c1cccs1)C(=O)c1c(C)cc(C)[nH]c1=O	-1	6	-1	-4	-1	.
CCn1c(=O)c(C(=O)Nc2nc3ccccc3[nH]2)c(O)c2ccccc21	11	18	78*	-9	1	14
COc1ccc(Nc2nc(-c3cccs3)cs2)c(OC)c1	3	-138	-1	0	-9	.
COc1cc(C(=O)Nc2cc(-c3nc4cc(C)ccc4o3)ccc2C)cc(OC)c1OC	19	49	131*	-2	4	96*
O=C(O)CSc1ncnc2sc(-c3ccccc3)cc12	1	22	-3	1	7	.
Cc1cc(C)c2c(c1)SC1=NC(c3ccccc3)(C(F)(F)F)NC(=O)N12 (centres undefined)	38	-15	46*	1	-1	22
O=C(CN1C(=O)/C(=C/c2ccccc2F)Sc2ccccc21)N1CCN(c2ccccn2)CC1	-1	21	1	-16	2	.
Cc1cc(C)c2c(c1)/C(=N/Nc1ccc(S(N)(=O)=O)cc1[N+](=O)[O-])CCC2	16	47	76*	-1	9	50*
O=C(CN1CCN(Cc2ccccc2)CC1)N1CCN(c2ccccc2)CC1	1	15	-5	-4	0	.
Nc1nc(-c2ccc3ccccc3c2)cs1	2	-182	5	-1	-10	.
CCN1CCN(c2ccc(S(=O)(=O)N3CCOCC3)cc2NC(=O)CCOc2ccccc2)CC1	1	14	-5	0	6	.
CCOC(=O)NC(=O)CSc1nc2ccc(OCC)cc2[nH]1	-2	4	0	-1	-2	.
COc1ccc(-c2nnc(OC)c3ccccc23)cc1	2	29	-1	2	12	.
Cc1ccc(Nc2nc3ccc(Cl)cc3n3cnnc23)cc1F	2	48	32*	-25	0	48*
CC(=O)N1CCN(C(=O)c2ccc(S(=O)(=O)Nc3ccccc3Cl)cc2)CC1	0	22	1	0	3	.
CCNc1nc(NC(C)(C)C)nc(N2CCCC2)n1	-2	25	-3	2	-1	.
O=C(/C=C/c1ccc2c(c1)OCO2)NCCSCc1ccc(Cl)cc1	-1	18	0	0	-4	.
CNc1nc(Nc2ccc([N+](=O)[O-])cc2)nc(OCC(F)(F)F)n1	-1	11	122*	4	1	3
CCCCN(CC)S(=O)(=O)c1ccc(C(=O)N=c2sc3cc(NC(C)=O)ccc3n2C)cc1	23	-4	137*	0	5	106*
C=CCN=C1S/C(=C/c2cccc([N+](=O)[O-])c2)C(=O)N1CC=C	9	26	33*	5	7	47*
O=C(COC(=O)c1ccc(Br)c(S(=O)(=O)N2CCOCC2)c1)NCC1CCCO1 (centres undefined)	-3	13	0	0	-9	.
COc1ccc(C(=O)NC(=S)Nc2cc3oc4ccccc4c3cc2OC)cc1	27	25	34*	-5	-7	11
Cc1nc(SCC(=O)N2CCNC2=O)c(C#N)c(C)c1C	.	.	.	-6	-8	.
COC1=C(C)C(=O)C2=C(C1=O)C1C3CC4=C(C(=O)C(OC)=C(C)C4=O)C(CNC(=O)C(C)=O)N3C(C#N)C(C2)N1C (centres undefined)	.	.	.	74*	-14	.
Nc1nc(Nc2cccc(C(F)(F)F)c2)nc(C(F)(F)F)n1	1	16	34*	-3	-11	49*
SMILES	UPR CHOP act	Mdm2 MdmX PPI	XBP1 UPR activ	Exocytosis inh	ABHD5 PLIN5 PPI	UPR XBP1 confirm
CN(CCCCCC(=O)/C=N/O)Cc1ccccc1	1	-11	0	-6	5	.
CC(=O)Nc1sc(C)c(C)c1C(=O)OCC(=O)Nc1cccc(C)c1	1	49	37*	-5	-7	5
O=C1c2ccccc2C(=O)N1CCCOCc1c[nH]c(=O)[nH]c1=O	-1	1	32*	0	-3	0
Cc1cccc(CCN2C(N(C)C)=NC[C@@H]2C)c1	-1	-4	-1	-6	1	.
COc1ccc(/C=C2\CCCC3C2=NN(C(=O)CSc2ncn[nH]2)C3c2ccc(OC)cc2)cc1 (centres undefined)	1	37	-4	3	7	.
Cc1ccc(C(=O)O/N=C(\N)c2cccnc2)cc1[N+](=O)[O-]	5	-46	1	10	-6	.
COc1cc2c(cc1OC)[C@@H](NC(=O)c1ccc(C(F)(F)F)cc1)[C@H](OCc1ccccc1)C2	1	2	36*	-1	-6	18
c1ccc(C2NCCn3cccc32)cc1 (centres undefined)	3	-15	49*	3	-1	0
Cc1ccc(C2=Nc3ccc(Br)cc3C(c3ccncc3)=NN2)cc1	4	7	37*	12	3	45*
COc1ccccc1-n1cnnc1SCC(=O)N1CC(=O)Nc2ccccc21	-1	18	-6	-1	-2	.
Nc1nc(Nc2cccc(F)c2)nc2ccccc12	19	-236	40*	-2	5	42*
C[C@H](CO)N1C[C@H](C)[C@@H](CN(C)C)Oc2c(NC(=O)CCC(F)(F)F)cccc2C1=O	0	2	0	-1	0	.
O=C(CSCc1ccc(Cl)cc1)Nc1ccc(-c2nnc(-c3ccccc3)o2)cc1	28	13	107*	-1	2	72*
Cc1ccc(SC(=O)COc2ccccc2C)cc1	4	35	49*	0	4	17
Cc1ccc(S(=O)(=O)CC(CN2CCCCC2)N2CCCCC2)cc1 (centres undefined)	.	.	.	-7	8	.
CCCCNS(=O)(=O)c1ccc2nc(-c3cccnc3)cc(C(=O)NCCCN(CC)CC)c2c1	0	-9	0	.	.	.
CCOc1cc(-c2cc(-c3ccc(C)cc3)nc(N)c2C#N)ccc1O	2	36	7	11	7	.
CCOC(=O)C1=C(C)N=C2c3ccccc3C(=O)C2C1c1ccc(C)cc1 (centres undefined)	2	38	32*	4	-1	28*
CCOc1cc(/C=C(\C#N)c2[nH]nc(N)c2C#N)ccc1O	18	29	32*	9	-2	51*
Cc1ccccc1Cn1c(=O)n(Cc2ccco2)c(=O)c2ccccc21	-1	46	0	-1	9	.
O=C(NC(=Nc1nc2ccccc2o1)NC(=O)c1ccccc1)c1ccccc1	12	-46	32*	-3	-8	29
